Data reported in ChEMBL document CHEMBL4834471 (J Med Chem, 2021).
The source made the active and inactive calls. The rule behind the calls is not given here.

What was measured:
[1] = Drug concentration in plasma of mouse at 10 mg/kg, po within 1 hr; type: ADME, organism-based
[2] = Drug degradation in mouse at 10 mg/kg, po; type: ADME, organism-based; settings: in vivo
Method in brief: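 Mice with acute peritonitis dosed orally at 10 mg/kg; plasma compound and metabolite concentrations measured 90 min after administration from extracted chromatograms; n = 8 mice.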

[3] = Drug metabolism in human liver-on-chip assessed as compound conjugation with sulfate incubated for 48 hrs by UPLC-MS/MS analysis; type: ADME, tissue-based
Method in brief: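 Liver-on-chip built from differentiated HepaRG cells (hepatocyte-like and biliary-like) with a HUVEC endothelial layer. Loaded with compound at 1 μM and incubated 48 h; compound and metabolites quantified from extracted chromatograms; n = 3 independent experiments.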

[4] = Antioxidant activity assessed as DPPH radical scavenging activity at 0.1 to 10 uM incubated for 30 mins by microplate reader based assay; type: functional; settings: dose 0.1-10 µM
Method in brief: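 Compound incubated with DPPH (50 mM, as printed) in ethanol for 30 min, then absorbance read at 520 nm. Ascorbic acid at 25 μM used as positive control; n = 4 independent experiments.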

[5] = Cytotoxicity against human PBMC assessed as reduction in metabolic activity at <=1 uM after 2 to 24 hrs by MTT assay; settings: time 2-24 hrs
Method in brief: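 PBMC at 2 × 10^6/mL in monocyte medium treated 2 or 24 h at 37 °C, 5% CO2, with 0.1% DMSO vehicle. MTT added for 4 h in the dark, formazan solubilized in SDS/HCl, absorbance read at 570 nm.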

Monocyte = experiment: Cytotoxicity against human monocytes assessed as reduction in LDH release at <=1 uM after 2 to 24 hrs by CytoTox96 nonradioactive assay; type: cell-based; settings: time 2-24 hrs
Method in brief: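 Monocytes at 4 × 10^5/mL in monocyte medium treated 2 or 24 h at 37 °C, 5% CO2, with 0.1% DMSO vehicle. LDH release measured by CytoTox 96 kit, with Triton X-100 (0.8%) defining maximum release.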

[6] = target: T1, Bifunctional epoxide hydrolase 2 (Homo sapiens) (UniProt P34913); experiment: Inhibition of recombinant human sEH expressed in Sf9 insect cells at 10 uM using PHOME as substrate preincubated for 10 mins followed by substrate addition and measured after 60 mins by fluorescence microplate method; settings: time 70.0 min
T1 sequence (whole entry): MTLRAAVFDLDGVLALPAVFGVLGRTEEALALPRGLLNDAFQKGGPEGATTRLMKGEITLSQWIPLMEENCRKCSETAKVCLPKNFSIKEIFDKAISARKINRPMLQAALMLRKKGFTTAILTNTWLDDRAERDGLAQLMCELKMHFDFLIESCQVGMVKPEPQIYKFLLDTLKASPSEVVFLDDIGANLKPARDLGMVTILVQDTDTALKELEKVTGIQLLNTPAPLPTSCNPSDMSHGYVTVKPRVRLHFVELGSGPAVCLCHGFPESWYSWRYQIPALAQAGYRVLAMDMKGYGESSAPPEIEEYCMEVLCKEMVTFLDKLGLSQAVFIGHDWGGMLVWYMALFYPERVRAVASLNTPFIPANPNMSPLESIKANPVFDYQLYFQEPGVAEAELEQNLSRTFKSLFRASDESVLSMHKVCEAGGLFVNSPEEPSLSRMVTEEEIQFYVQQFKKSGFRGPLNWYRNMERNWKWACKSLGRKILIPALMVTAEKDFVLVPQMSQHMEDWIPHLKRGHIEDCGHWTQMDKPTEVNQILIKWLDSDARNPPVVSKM

[7] = target: T2, Polyunsaturated fatty acid lipoxygenase ALOX15 (Homo sapiens) (UniProt P16050); experiment: Inhibition of 15-LOX in human PMNL assessed as reduction in 15-LOX product formation at 0.03 to 0.2 uM treated with AA and A23187 by RP-HPLC method; type: tissue-based; settings: dose 0.03-0.2 µM
T2 sequence (whole entry): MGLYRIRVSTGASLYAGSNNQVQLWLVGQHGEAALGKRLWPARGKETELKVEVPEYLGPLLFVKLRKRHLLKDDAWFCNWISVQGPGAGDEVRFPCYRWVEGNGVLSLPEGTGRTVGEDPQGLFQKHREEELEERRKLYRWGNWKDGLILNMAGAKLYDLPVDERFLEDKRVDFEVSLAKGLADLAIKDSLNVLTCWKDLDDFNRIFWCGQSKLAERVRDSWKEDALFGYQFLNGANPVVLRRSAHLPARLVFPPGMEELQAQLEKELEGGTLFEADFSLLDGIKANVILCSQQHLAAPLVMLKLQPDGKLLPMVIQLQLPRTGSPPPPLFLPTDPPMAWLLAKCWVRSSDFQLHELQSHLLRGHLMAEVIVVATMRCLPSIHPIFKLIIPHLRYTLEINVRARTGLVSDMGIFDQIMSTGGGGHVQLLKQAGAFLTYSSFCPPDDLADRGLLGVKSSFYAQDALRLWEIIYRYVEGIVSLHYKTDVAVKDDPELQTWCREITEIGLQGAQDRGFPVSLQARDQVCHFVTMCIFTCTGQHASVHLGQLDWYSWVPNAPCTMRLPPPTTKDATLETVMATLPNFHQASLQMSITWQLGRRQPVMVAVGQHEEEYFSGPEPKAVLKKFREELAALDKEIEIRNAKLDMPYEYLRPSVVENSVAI

Keratinocyte = experiment: Antiinflammatory activity in cytokine cocktail-induced reconstructed human epidermis model assessed as attenuation of epidermal disorganization at 5 to 25 uM after 4 days by HE staining based assay; type: functional, cell-based; settings: dose 5-25 µM, time 4.0 day
Method in brief: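 Reconstructed human epidermis exposed to compound and stressed with a cytokine cocktail for 4 days. Readouts: IL-8 in growth medium, H&E morphology, transepidermal water loss, stratum corneum permeability to Lucifer yellow with DAPI nuclear stain, and surface pH. n = 2–3 independent experiments.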

Mus musculus [8] = experiment: Antiinflammatory activity in zymosan-induced CD-1 mouse peritonitis model assessed as reduction in immune cell infiltration into peritoneal cavity at 10 mg/kg, ip preincubated with compound for 30 mins followed by zymosan addition and measured after 4 hrs; type: functional, organism-based; settings: time 270.0 min
Method in brief: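 Zymosan peritonitis with compound 10 mg/kg i.p. Vascular permeability assessed at 30 min after zymosan. Exudate LTB4 (ELISA) and peritoneal immune cell infiltration assessed at 4 h. Two-tailed unpaired t-test of log data.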

[9] = Drug concentration in plasma of CD-1 mouse at 30 mg/kg, po after 30 mins; type: ADME, organism-based
Method in brief: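 Oral dosing at 30 mg/kg in zymosan peritonitis; mice killed 30 min after zymosan injection. Compound concentrations measured in plasma and in peritoneal exudate.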

Mus musculus [10] = experiment: Antiinflammatory activity in zymosan-induced CD-1 mouse peritonitis model assessed as reduction in 5-LOX product level at 10 mg/kg, po preincubated with compound for 60 mins followed by zymosan addition and measured after 30 mins; type: functional, organism-based; settings: time 90.0 min
Method in brief: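 Oral dosing at 10 mg/kg in zymosan peritonitis; mice killed 30 min after zymosan. Peritoneal exudate lipid mediators and fatty acids profiled by UPLC-MS/MS, with LTC4 measured by ELISA; results expressed as fold change versus vehicle.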

Mus musculus [11] = experiment: Antiinflammatory activity BALB/c mouse assessed as restoration of salbutamol-induced adrenergic bronchial relaxation at 10 mg/kg, po administered on day 0 and 7 and measured upto 21 days; type: functional, organism-based; settings: time day <=21

What does the source list for `C/C(=C\CC/C(C)=C/CC[C@]1(C)CCc2c(C)c(O)c(C)c(C)c2O1)CCC=C(CO)CO`?
concentration at 1 h [1]: 30 nM; Stabilty [2]: Stable; Drug metabolism [3]: Metabolite_Detected; Activity [4]: inactive; Activity [5]: Non-Toxic; Activity (Monocyte): Non-Toxic; inhibition [6]: inactive; inhibition [7]: inactive; Activity (Keratinocyte): Active; Activity (Mus musculus [8]): Active; concentration at 0.5 h [9]: 20 nM; Activity (Mus musculus [10]): Active; Activity (Mus musculus [11]): Active
